{"source": "paper PMC9126795", "about": "(eBioMedicine, 2022)", "key": {"[1]": {"system": "patients with HCV and HBV liver cirrhosis", "assay": "Ishak", "format": "in vivo, human", "method_in_brief": "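Liver biopsies were taken at screening (baseline) and within 2 weeks of the final dose of 280 mg/m²/4 h IV twice weekly for 12 weeks. Three independent pathologists scored slides blinded, using Knodell scoring and Ishak-modified HAI for necroinflammation and fibrosis stage. Thirteen of 15 patients were evaluable; one was excluded for poor sample quality and one discontinued.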"}, "[2]": {"system": "patients with HCV and HBV liver cirrhosis", "assay": "Child-Pugh", "format": "in vivo, human", "settings": "12 weeks after PRI-724 administration", "method_in_brief": "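Patients with HCV- or HBV-induced cirrhosis (Child–Pugh A or B) received the test compound at 280 mg/m² by 4 h IV infusion twice weekly for 12 weeks. Child–Pugh class and score were assessed at baseline and 12 weeks post-treatment. Fourteen patients were analysed, with one who discontinued excluded.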"}, "[3]": {"system": "patients with HCV and HBV liver cirrhosis", "assay": "Collagen proportionate area", "format": "in vivo, human", "settings": "baseline vs 12 weeks after PRI-724 administration, 280 mg/m^2/4 h"}, "[4]": {"system": "patients with HCV and HBV liver cirrhosis", "assay": "Serum ALB, PT and TBIL", "format": "in vivo, human", "settings": "14 patients"}, "[5]": {"system": "murine models of liver fibrosis", "settings": "due to hepatic stellate cell inactivation and macrophage migration; cited from earlier work"}, "[6]": {"settings": "280mg/m^2/4 h, 12 weeks, 13 patients"}}, "data": [{"substance": "PRI-724", "values": [{"measurement": "Patients with change in Fibrosis score from baseline of 0", "setting": "[1]; [6]", "result": 6}, {"measurement": "Patients with change in Fibrosis score from baseline of 1", "setting": "[1]; [6]", "result": 3}, {"measurement": "Patients with change in Fibrosis score from baseline of 2", "setting": "[1]; [6]", "result": 1}, {"measurement": "Patients with change in Fibrosis score from baseline of -1", "setting": "[1]; [6]", "result": 1}, {"measurement": "Patients with change in Fibrosis score from baseline of -2", "setting": "[1]; [6]", "result": 2}, {"measurement": "Patients with change in Necroinflammatory score from baseline of 0", "setting": "[1]; [6]", "result": 5}, {"measurement": "Patients with change in Necroinflammatory score from baseline of 1", "setting": "[1]; [6]", "result": 2}, {"measurement": "Patients with change in Necroinflammatory score from baseline of 2", "setting": "[1]; [6]", "result": 2}, {"measurement": "Patients with change in Necroinflammatory score from baseline of -1", "setting": "[1]; [6]", "result": 2}, {"measurement": "Patients with change in Necroinflammatory score from baseline of -2", "setting": "[1]; [6]", "result": 2}, {"measurement": "Mean activity score", "setting": "[1]; after 12-week PRI-724 administration", "result": "No change was observed"}, {"measurement": "Change of CP class in the seven patients with CP class B at baseline", "setting": "[2]", "result": "two improved to class A, four remained unchanged, and one worsened"}, {"measurement": "Collagen proportionate area of the whole liver tissue", "setting": "[3]", "result": "no statistically significant change was observed"}, {"measurement": "Serum ALB level", "setting": "[4]", "result": "improved from baseline at some time after PRI-724 administration"}, {"measurement": "Serum TBIL level", "setting": "[4]", "result": "improved from baseline at some time after PRI-724 administration"}, {"measurement": "Anti-fibrotic effect", "setting": "[5]", "result": "exhibits anti-fibrotic effects"}]}]}
